Screens deposited in PubChem by The Scripps Research Institute Molecular Screening Center.
An excerpt weighted towards active compounds, which were near 2.5% of everything screened.
HTRA1 inh: HTRA1 serine protease inhibitors, primary screen, biochemical, fluorescence polarization, HTS; inhibition, % at 5.96 µM; Q92743; AID 504803, 2011; recombinant HTRA1, FP-rhodamine activity-based probe; hit rate 0.5% among 340,000; in the data active = inhibition above about 36%
SIAE inh: human SIAE inhibitors, primary screen, biochemical, fluorescence polarization, FP-Rh probe, 1536-well HTS | Sialate O-acetylesterase (Homo sapiens), Q9HAT2 | SIAE FP-Rh probe binding | inhibition, % at 9.66 µM | hit rate 0.69% among 370,000;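 active = inhibition above a cutoff: mean of compounds within the control limits plus 3 SD of those, cut at about 17% in these data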
ABHD4 inh: ABHD4 inhibitors, primary screen, biochemical, fluorescence polarization, mouse; purified mABHD4, FP-Rh probe fluorescence polarization; inhibition, % at 8.92 µM; hit rate 0.54% among 370,000;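 active = inhibition exceeding the mean over every tested compound plus 3 SD, cut at about 30% in these data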
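Assay system: mouse ABHD4 enzyme, wild type / Also added: fluorescent activity-based probe FP-Rh / Doses: single nominal dose of 8.92 µM, 0.89% DMSO final / Timing: 45 min compound pre-incubation plus 60 min probe step, 25 °C / Signal: FP readout, ex 525 nm / em 598 nm / Control set: S159A mutant/DMSO as 100%, compound-well median as 0%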
PRMT1 inh: PRMT1 methyltransferase inhibitors, primary screen, biochemical, fluorescence polarization. Protein arginine N-methyltransferase 1 (Homo sapiens), Q99873. recombinant PRMT1, activity-based probe fluorescence polarization. inhibition, % at 2.79 µM. hit rate 1.3% among 370,000. AID 652257, 2013;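 active = inhibition above about 21% made by adding two undisclosed values, limit read from the data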
Target sequence (Q99873 whole entry, looked up): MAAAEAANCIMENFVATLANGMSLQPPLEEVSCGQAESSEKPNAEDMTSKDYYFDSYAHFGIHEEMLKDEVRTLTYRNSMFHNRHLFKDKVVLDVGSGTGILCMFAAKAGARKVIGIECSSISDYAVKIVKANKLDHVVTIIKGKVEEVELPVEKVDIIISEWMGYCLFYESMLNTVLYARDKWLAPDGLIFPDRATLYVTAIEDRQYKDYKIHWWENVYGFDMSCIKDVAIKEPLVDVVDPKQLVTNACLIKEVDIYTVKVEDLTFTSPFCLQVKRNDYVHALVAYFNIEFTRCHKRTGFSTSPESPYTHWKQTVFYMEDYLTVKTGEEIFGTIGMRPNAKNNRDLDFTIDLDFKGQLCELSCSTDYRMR
TCR-CD3 inh: inhibitors of human TCR-CD3 interaction, primary screen, biochemical, fluorescence, TAMRA-labeled TCR probe; inhibition, % at 9.4 µM; AID 651800, 2012; T-cell receptor (TCR); hit rate 0.37% among 360,000; in the data active = inhibition above about 19%;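 also: recombinant mutant TCR 2C K166C tagged with TAMRA read by polarization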
Hits are given with their value; ! = a repeat was not active.

For N#CC1=C(N)C2=CCCC[C@H]2[C@H](c2ccccc2)C1(C#N)C#N the results were HTRA1 inh inactive, SIAE inh inactive, ABHD4 inh inactive, PRMT1 inh 24 and TCR-CD3 inh inactive.
For COC(=O)CCC/C=C1/SCC(NC(=O)c2ccccc2)C1=O (stereo not given) the results were HTRA1 inh inactive, SIAE inh inactive, ABHD4 inh inactive, PRMT1 inh 26 and TCR-CD3 inh inactive.
For O=C(NCc1ccco1)c1cccc2c1C(=O)c1ccc(/C=C/c3ccccc3)cc1S2(=O)=O the results were HTRA1 inh inactive, SIAE inh inactive, ABHD4 inh inactive, PRMT1 inh 28.8 and TCR-CD3 inh inactive.
`O=C(N/N=C/C=C\c1ccco1)c1cccnc1` gave HTRA1 inh inactive, SIAE inh inactive, ABHD4 inh inactive, PRMT1 inh inactive and TCR-CD3 inh inactive.
`CCOc1ccc(-n2ccnc(SCC(=O)NC3CCCC3)c2=O)cc1` gave HTRA1 inh inactive, SIAE inh inactive, ABHD4 inh inactive, PRMT1 inh inactive and TCR-CD3 inh inactive.
`CC(C)CN1C(=O)CC(Sc2ccccc2C(=O)O)C1=O` (stereo not given) gave HTRA1 inh inactive, SIAE inh inactive, ABHD4 inh inactive, PRMT1 inh inactive and TCR-CD3 inh inactive.
COC(=O)c1ccccc1Nc1ccccc1 was read as HTRA1 inh inactive, SIAE inh inactive, ABHD4 inh inactive, PRMT1 inh inactive and TCR-CD3 inh inactive.
`COc1ccccc1CNC(=O)COC(=O)CCN=C1NS(=O)(=O)c2ccccc21` gave HTRA1 inh inactive, SIAE inh inactive, ABHD4 inh inactive, PRMT1 inh inactive and TCR-CD3 inh inactive.
O=C(CCNc1ccc(Cc2ccncc2)cc1)c1ccc([N+](=O)[O-])cc1 was read as HTRA1 inh inactive, SIAE inh inactive, ABHD4 inh inactive, PRMT1 inh 36 and TCR-CD3 inh inactive.
`COc1cc(C2C3CN(C)CC=C3C(C#N)=C(N)C2(C#N)C#N)ccc1OC(C)C` (stereo not given) gave HTRA1 inh inactive, SIAE inh inactive, ABHD4 inh inactive, PRMT1 inh inactive and TCR-CD3 inh inactive.
`O=[N+]([O-])c1ccc(SCCc2ccncc2)cc1` gave HTRA1 inh inactive, SIAE inh inactive, ABHD4 inh inactive, PRMT1 inh 24! and TCR-CD3 inh inactive.
CCOC(=O)C1=C(C)N=c2s/c(=C\c3ccc(OCC(=O)O)c(OC)c3)c(=O)n2C1c1ccc(OC)cc1 (stereo not given) was read as HTRA1 inh inactive, SIAE inh inactive, ABHD4 inh inactive, PRMT1 inh 32 and TCR-CD3 inh inactive.
`COc1cc(NC(=O)c2ccno2)cc(C(=O)Nc2cccc(C(F)(F)F)c2)c1` gave HTRA1 inh inactive, SIAE inh inactive, ABHD4 inh inactive, PRMT1 inh inactive and TCR-CD3 inh inactive.
`CC(C)C(=O)N1CCCC1(C)C(=O)NCc1ccc(Cl)cc1` (stereo not given) gave SIAE inh inactive, ABHD4 inh inactive, PRMT1 inh inactive and TCR-CD3 inh inactive.
For O=C(CSc1nc2cc([N+](=O)[O-])ccc2n1-c1ccccc1)NCc1ccc2c(c1)OCO2 the results were HTRA1 inh inactive, SIAE inh inactive, ABHD4 inh inactive, PRMT1 inh 24 and TCR-CD3 inh inactive.
Screening CCOc1ccc2[nH]c3ncccc3c(=O)c2c1 returned HTRA1 inh inactive, SIAE inh inactive, ABHD4 inh inactive, PRMT1 inh inactive and TCR-CD3 inh inactive.
Screening COc1ccc(C2C(C#N)=C(/N=C/N3CCN(C)CC3)OC3=C2C(=O)CC(C)(C)C3)cc1OC (stereo not given) returned HTRA1 inh inactive, SIAE inh inactive, ABHD4 inh inactive, PRMT1 inh inactive and TCR-CD3 inh inactive.
CCOc1ccc(S(=O)(=O)N2CCOCC2)cc1NC(=O)CSCc1c(C)noc1C was read as HTRA1 inh inactive, SIAE inh inactive, ABHD4 inh inactive, PRMT1 inh inactive and TCR-CD3 inh inactive.
c1ccc(CCn2nnnc2CN2CCCc3ccccc32)cc1 was read as HTRA1 inh inactive, SIAE inh inactive, ABHD4 inh inactive, PRMT1 inh 25 and TCR-CD3 inh inactive.
For COc1ccc2[nH]c(C(=O)N/N=C/c3ccc(O)cc3O)cc2c1 the results were HTRA1 inh inactive, SIAE inh 25, ABHD4 inh inactive, PRMT1 inh inactive and TCR-CD3 inh inactive.
For O=C(CSc1nnc(Cc2ccccc2)n1Cc1ccco1)NC1CCCC1 the results were HTRA1 inh inactive, SIAE inh inactive, ABHD4 inh inactive, PRMT1 inh 22 and TCR-CD3 inh inactive.
For Cc1ccc(S(=O)(=O)N2CCOCC2)cc1NC(=O)CSc1nc(N)cc(=O)[nH]1 the results were HTRA1 inh inactive, SIAE inh inactive, ABHD4 inh inactive, PRMT1 inh 23 and TCR-CD3 inh inactive.
`Cc1ccc2cccc(NC3OC(=O)c4ccccc43)c2n1` (stereo not given) gave HTRA1 inh inactive, SIAE inh 19.1, ABHD4 inh inactive, PRMT1 inh inactive and TCR-CD3 inh inactive.
`O=S1(=O)c2ccc(N3CC[C@H](O)C3)cc2OCCCN1C1CC1` gave SIAE inh inactive, ABHD4 inh inactive and PRMT1 inh inactive.
Screening COc1cc(CNn2c(C)n[nH]c2=S)cc(Cl)c1OCc1ccccc1 returned HTRA1 inh inactive, SIAE inh inactive, ABHD4 inh inactive, PRMT1 inh 24 and TCR-CD3 inh inactive.
O=C(Nc1cccc2ncccc12)c1ccc(-c2ccc(Br)cc2)o1 was read as HTRA1 inh inactive, SIAE inh inactive, ABHD4 inh inactive, PRMT1 inh 25 and TCR-CD3 inh inactive.
`CCOc1cc(/C=C2\C(=O)N(CCc3ccc(OC)c(OC)c3)C(C)=C2C(=O)OC)ccc1O` gave HTRA1 inh inactive, SIAE inh inactive, ABHD4 inh inactive, PRMT1 inh 26.5 and TCR-CD3 inh inactive.
For C[C@H]1C2CC(OC(=O)NCc3ccccc3)C(C2)[C@H]2CCCCN21 (stereo not given in full) the results were SIAE inh inactive, ABHD4 inh inactive and PRMT1 inh inactive.
C=CCOc1ccc(C2NC(=S)NC3=C2CCc2ccccc23)cc1 (stereo not given) was read as HTRA1 inh inactive, SIAE inh inactive, ABHD4 inh inactive, PRMT1 inh inactive and TCR-CD3 inh inactive.
Cc1ccc(C(=O)NNC(=O)c2cccc(S(=O)(=O)N3CCOCC3)c2)cc1 was read as HTRA1 inh inactive, SIAE inh inactive, ABHD4 inh inactive, PRMT1 inh inactive and TCR-CD3 inh inactive.
`S=C(NNC(=S)Nc1ccc(Cl)cc1)NNc1ccccc1` gave HTRA1 inh inactive, SIAE inh inactive, ABHD4 inh inactive, PRMT1 inh inactive and TCR-CD3 inh inactive.
`Cn1ccc2c(-c3ccc(F)nc3)cc3c(c21)C1CCC3C1` (stereo not given) gave SIAE inh inactive, ABHD4 inh inactive, PRMT1 inh 23 and TCR-CD3 inh inactive.
Screening O=C(/C=C/c1ccccc1)NC(NC(=S)Nc1ccc(Cl)cc1)C(Cl)(Cl)Cl (stereo not given) returned HTRA1 inh inactive, SIAE inh inactive, ABHD4 inh inactive, PRMT1 inh inactive and TCR-CD3 inh 25.6.
